The results in this text go back to ChEMBL document CHEMBL1134314, “Characterization of the 1H-cyclopentapyrimidine-2,4(1H,3H)-dione derivative (S)-CPW399 as a novel, potent, and subtype-selective AMPA receptor full agonist with partial desensitization properties” (J Med Chem, 2001).

Calls of active or inactive are those of the source. The rule behind the calls is not given here. Where only a bound is given, the exact number is not on record here.

Assay [1] deals with Glutamate receptor ionotropic, kainate. Briefly: Binding affinity towards Ionotropic glutamate receptor kainate in rat brain. Format: tissue-based. The method in brief: (§1)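 Radioligand competition binding on native ionotropic glutamate receptors in rat brain membranes. Inactivity was defined at 10^-4 M. Values are means ± SEM of three to four competition experiments, each run in triplicate.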

The target of assay [2] is Glutamate NMDA receptor (Rattus norvegicus) (UniProt P35439+Q00959+Q00960+Q00961+Q62645+Q8VHN2+Q9R1M7). Briefly: Binding affinity towards NMDA receptor; not active. Format: protein-complex assay. The method in brief: as §1
A short description of assay [3]: Hill slope was determined.
Assay [4] concerns the target Glutamate receptor ionotropic, AMPA (Rattus norvegicus, UniProt P19490+P19491+P19492+P19493). Briefly: Binding affinity towards AMPA receptor in rat brain. Format: tissue-based.

Usually Ki stands for a dissociation constant, usually derived from enzyme kinetics or from competition with a known ligand. Low readings indicate a stronger hold on the target, high ones a looser hold on the target. In the case of `N[C@@H](Cn1c2c(c(=O)[nH]c1=O)CCC2)C(=O)O`, in assay [1], the Ki was found to be 7.94 µM. Further, the NA entry in assay [2] is “inactive”. Also, in assay [3], the Hill coefficient is 0.95 nH [middle of 8 runs].
Take `N[C@@H](Cn1c2c(c(=O)[nH]c1=S)CCC2)C(=O)O`: the Ki in assay [1] is greater than 10 µM; in assay [4], 1.37 µM.
